KCNQ1 pot: potentiators or activators of KCNQ1 channel, primary screen, cell-based, thallium flux, high-throughput. Potassium voltage-gated channel subfamily KQT member 1 (Homo sapiens), P51787. CHO-K1 KCNQ1, thallium flux FluxOR fluorescence; hits give high values. B-score at 10 µM. 310,000 compounds, 0.35% hits;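 active = fluorescence ratio B-score, a plate-corrected score, at least three library SD, with initial intensity B-score within 5 SD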
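Assay system: CHO-K1 cells stably expressing KCNQ1. Medium: assay buffer for compound exposure, DMSO matched across wells. Timing: 37 °C overnight plating, 90-min dark dye load, 20-min compound pretreatment. Signal: kinetic FluxOR fluorescence, 10 s baseline plus 110 s post-stimulus.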
hERG protect: hERG rescue from dofetilide block, primary screen, cell-based, CHO-hERG, FluxOR thallium flux, dofetilide IC70; Voltage-gated inwardly rectifying potassium channel KCNH2 (Homo sapiens), Q12809; dofetilide IC70 present; activation (rescue from dofetilide block), less the hit threshold, % at 10 µM; 310,000 compounds, 0.51% hits; AID 1511, 2009;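 active = activation above the mean of controls blocked by dofetilide plus 5 SD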;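 note: thallium influx through hERG after potassium depolarization seen as dye fluorescence rise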
KCNK3 block: human KCNK3 channel inhibitors, primary screen, CHO cells, FluxOR thallium flux, B-score; Potassium channel subfamily K member 3 (Homo sapiens), O14649; FluxOR fluorescence; hits give low values; B-score at 10 µM; 340,000 compounds, 0.84% hits;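 active = B-score under library mean minus 4 SD, starting fluorescence ratio at most library mean plus 5 SD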;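 note: more negative B-score means stronger inhibition of thallium flux through KCNK3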
Target sequence (O14649 whole entry, looked up): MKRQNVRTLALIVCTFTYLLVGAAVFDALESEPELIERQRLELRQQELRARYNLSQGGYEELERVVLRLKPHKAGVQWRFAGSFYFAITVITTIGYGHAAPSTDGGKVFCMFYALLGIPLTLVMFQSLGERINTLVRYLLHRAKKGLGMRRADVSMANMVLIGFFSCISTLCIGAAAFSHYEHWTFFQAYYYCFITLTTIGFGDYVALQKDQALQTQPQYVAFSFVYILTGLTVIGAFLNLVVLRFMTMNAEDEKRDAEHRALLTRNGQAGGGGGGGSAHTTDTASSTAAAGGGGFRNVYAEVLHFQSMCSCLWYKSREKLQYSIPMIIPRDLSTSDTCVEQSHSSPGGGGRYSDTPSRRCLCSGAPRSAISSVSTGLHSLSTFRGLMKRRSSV
Kir21 block: inhibitors of mouse Kir2.1 inward-rectifier potassium channel | Inward rectifier potassium channel 2 (Mus musculus), P35561 | HEK293-Kir2.1, FluxOR thallium flux fluorescence; hits give low values | B-score at 10 µM | 310,000 compounds, 0.85% hits | AID 1672, 2009;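 active = fluorescence ratio B-score at or below minus 3 SD of library scores, with starting-brightness B-score within 2 SD, cut at about -4.2 in these data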;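 note: channel flux triggered by added potassium and thallium sulfate stimulus; B-score of peak minus minimum fluorescence over baseline after thallium stimulus; more negative B-score means stronger Kir2.1 block with less thallium influx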
KCNQ1 inh: inhibitors of human KCNQ1 channel, primary screen, cell-based, thallium flux, high-throughput; 310,000 compounds, 1.3% hits; CHO-K1 KCNQ1, FluxOR thallium flux fluorescence; hits give high values; B-score at 10 µM;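 active = compounds whose thallium flux B-score, printed positive for inhibition, exceeds three library SD while starting fluorescence stays within three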;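 note: channel opened by potassium depolarization with thallium stimulus after 20 min compound exposure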
KCNK9 block: KCNK9 potassium channel inhibitors, primary screen, HEK293 cells, thallium flux; Potassium channel subfamily K member 9 (Homo sapiens), Q9NPC2; FluxOR thallium flux fluorescence; hits give low values; B-score at 10 µM; 310,000 compounds, 1.2% hits; AID 488922, 2010;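 active = ratio B-score over 3 SD below the library mean, with starting fluorescence within 5 SD of its mean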;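 note: negative B-score means less thallium flux so channel inhibition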
Numbers stand for hits; n = inactive; x = not tested or not shown. Only some compounds are listed: those with a hit (about 3.7% of all), similar ones and a draw of the others.

SMILES	KCNQ1 pot	hERG protect	KCNK3 block	Kir21 block	KCNQ1 inh	KCNK9 block
S=c1nc(Cc2ccc(Cl)cc2)[nH]c2ccccc12	43	n	n	n	n	n
CCC1CCCCN1c1nc(-c2ccncc2)nc2ccccc12 (centres undefined)	n	n	n	n	n	-6.8
Cc1cccc(NC(=S)N/N=C2\CC(C)(C)Oc3ccc(O)cc32)c1	n	6.5	n	n	n	n
O=C(NCc1ccco1)c1sc(=S)n2c1[nH]c(=O)c1ccccc12	n	n	n	n	7	n
CC(C)(C)OC(=O)COc1cc(OCC(=O)OC(C)(C)C)c2c(=O)cc(-c3ccccc3)oc2c1	x	x	-9.11	x	x	x
CN(C(=O)c1ccccc1F)C(c1ccccc1)c1ccccc1	n	n	n	-7.2	n	n
COC(=O)c1ccc(Oc2nc(Nc3ccc(C)c(C)c3)nc(N(C)C)n2)cc1	n	n	n	n	6	n
O=C(NN=Cc1cccc([N+](=O)[O-])c1)c1cccc2ccccc12	x	x	n	x	x	x
Cc1ccc(NC(=O)CC(=O)c2ccccc2)cc1C	n	n	n	n	n	n
CCC(C)(C)NC(=O)C(c1ccc(OC)cc1)N(C(=O)CCC(=O)Nc1cc(C)on1)c1cccc(F)c1 (centres undefined)	n	n	n	n	n	n
CCn1c(SCc2nc(-c3ccc(OC)c(OC)c3)no2)nnc1-c1cccs1	n	n	n	n	n	n
CCOC(=O)c1c(NC(=O)CCNCc2ccco2)sc2c1CCC2	n	n	x	-17.2	n	n
COCc1c(C(=O)OCC(=O)c2c(N)n(CC(C)C)c(=O)n(C)c2=O)oc2ccccc12	n	n	n	n	n	n
Cc1cccc(NC(=O)CSCC(=O)Nc2ccccc2N2CCCCC2)c1	n	n	n	n	n	n
O=C(C[n+]1ccccc1)N/N=C/c1ccc(Cl)c(Cl)c1	n	5.2	n	n	n	n
Cc1sc2ncnc(SCC(=O)c3ccc(O)cc3O)c2c1C	8	n	n	n	n	n
CCN(CC(=O)Nc1ccccc1C(F)(F)F)C(=O)C1CSC2(C)CCC(=O)N12 (centres undefined)	n	n	n	n	n	n
COc1ccc(N2CCN(c3oc(-c4ccco4)nc3C#N)CC2)cc1	n	n	n	n	n	n
Cc1ccc(C)c(NC(=O)CN(C)C(=O)c2ccccc2Cc2ccccc2)c1	n	n	n	-4.3	n	n
O=[N+]([O-])c1nn(-c2ccccc2)[n+]([O-])c1N1CCN(c2ccccc2F)CC1	n	n	n	n	n	n
CC(C)Oc1ccc(C(=O)Nc2cccc3cccnc23)cc1	n	n	n	n	n	-6.8
Cc1cc[n+](-c2[nH]c(=O)sc2/C=N/NC([S-])=Nc2ccccc2)cc1C	n	n	n	n	n	n
Cc1cccc(CSC(Nc2ccc(F)cc2)=C(C#N)C#N)c1	n	n	n	-4.5	8	n
Clc1ccc(-c2csc(-c3cccnc3)n2)s1	n	n	n	n	n	n
COc1ccc(NC(=O)c2ccc[n+]([O-])c2)cc1	n	n	n	n	n	n
SMILES	KCNQ1 pot	hERG protect	KCNK3 block	Kir21 block	KCNQ1 inh	KCNK9 block
Cc1ccc(OCC(=O)NNC(=S)NC(=O)c2ccc(Br)o2)c(C)c1	69	n	n	n	n	n
O=C(N/N=C/c1ccc[nH]1)c1ccc(O)cc1	n	n	n	n	n	n
O=C(CN1CCc2ccccc2C1)NC1CCCC1	n	n	n	n	n	n
CC1CC(C)CN(CCCSc2ccccc2)C1 (centres undefined)	n	n	n	n	n	n
Cc1nc(N2CCC(C)CC2)c2c(C)c(C(=O)Nc3ccccc3C(F)(F)F)sc2n1	n	n	n	n	n	-7.4
Cc1cccc(CN2CCC(C(=O)Nc3ccc(Oc4cccnc4)cc3)CC2)c1	n	n	n	-4.3	n	n
